# Measured values taken from ChEMBL document CHEMBL1138207, “Engineering of a VPAC2 receptor peptide agonist to impart dipeptidyl peptidase IV stability and enhance in vivo glucose disposal” (J Med Chem, 2006).
# How the values were obtained:
# [1] = biological target: T1, Pituitary adenylate cyclase-activating polypeptide type I receptor (Homo sapiens, UniProt P41586); assay: Activity at human PAC1 receptor in CHO cells by measuring cAMP accumulation; type: cell-based
# How it was run: (§1)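 CHO cells transfected with human PAC1, VPAC1 or VPAC2 receptor were incubated with peptide for 15 min at 37 °C. Buffer: HEPES pH 7.4 saline with 1% BSA, bacitracin and 100 µM IBMX as phosphodiesterase inhibitor. cAMP was measured by competitive 125I-cAMP scintillation proximity assay. Curves were fit to a single-site model.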
# [2] = biological target: T2, Vasoactive intestinal polypeptide receptor 1 (Homo sapiens, UniProt P32241); assay: Displacement of [125I]PACAP27 from human VPAC1 receptor expressed in CHO cells; type: cell-based
# T2 sequence (P32241 whole entry): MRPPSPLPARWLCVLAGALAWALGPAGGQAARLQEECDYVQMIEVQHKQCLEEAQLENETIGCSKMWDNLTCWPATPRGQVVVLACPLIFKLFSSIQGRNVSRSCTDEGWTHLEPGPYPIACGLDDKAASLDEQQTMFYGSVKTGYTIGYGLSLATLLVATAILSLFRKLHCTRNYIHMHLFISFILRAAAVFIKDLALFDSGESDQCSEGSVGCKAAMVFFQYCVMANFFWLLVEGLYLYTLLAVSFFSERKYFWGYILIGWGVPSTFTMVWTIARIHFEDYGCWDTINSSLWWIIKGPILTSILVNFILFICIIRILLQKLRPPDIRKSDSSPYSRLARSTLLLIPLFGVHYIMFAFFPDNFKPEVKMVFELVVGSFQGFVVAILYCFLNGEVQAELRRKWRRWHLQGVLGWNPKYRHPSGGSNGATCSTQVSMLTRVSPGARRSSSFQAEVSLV
# How it was run: (§2)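 Membranes (10 µg) from CHO cells transfected with human PAC1, VPAC1 or VPAC2 receptor were incubated with 0.1 nM 125I-PACAP27 and competing peptide for 20 min at 37 °C. Buffer: 20 mM HEPES pH 7.4, 0.5% BSA, CaCl2, bacitracin. Reactions were stopped on ice. Bound ligand was collected by filtration on PEI-treated filters and counted by scintillation. Data were fit to a single-site model.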
# [3] = biological target: T2, Vasoactive intestinal polypeptide receptor 1; assay: Activity at human VPAC1 receptor in CHO cells by measuring cAMP accumulation; type: functional, cell-based; how it was run: as §1
# [4] = biological target: T1, Pituitary adenylate cyclase-activating polypeptide type I receptor; assay: Displacement of [125I]PACAP27 from human PAC1 receptor expressed in CHO cells; type: cell-based; how it was run: as §2
# T1 sequence (P41586 whole entry): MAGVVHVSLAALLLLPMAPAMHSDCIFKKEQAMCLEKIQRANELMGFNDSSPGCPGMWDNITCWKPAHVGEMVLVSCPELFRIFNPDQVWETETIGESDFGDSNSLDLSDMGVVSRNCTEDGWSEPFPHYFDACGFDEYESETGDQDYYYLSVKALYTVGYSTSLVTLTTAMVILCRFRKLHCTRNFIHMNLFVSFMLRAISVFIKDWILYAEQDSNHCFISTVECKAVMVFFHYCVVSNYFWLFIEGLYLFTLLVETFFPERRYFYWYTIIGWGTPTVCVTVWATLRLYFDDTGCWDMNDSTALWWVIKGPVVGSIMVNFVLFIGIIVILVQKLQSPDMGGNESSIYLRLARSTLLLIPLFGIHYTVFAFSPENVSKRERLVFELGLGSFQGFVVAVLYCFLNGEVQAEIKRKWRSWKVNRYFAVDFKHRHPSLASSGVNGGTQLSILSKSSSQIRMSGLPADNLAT
smiles,measurement,setting,value
CC[C@H](C)[C@H](NC(=O)CNC(=O)[C@H](CC(=O)O)NC(=O)[C@H](CO)NC(=O)[C@@H](N)Cc1cnc[nH]1)C(=O)N[C@@H](Cc1ccccc1)C(=O)N[C@H](C(=O)N[C@@H](CC(=O)O)C(=O)N[C@@H](CO)C(=O)N[C@@H](Cc1ccc(O)cc1)C(=O)N[C@@H](CO)C(=O)N[C@@H](CCCN=C(N)N)C(=O)N[C@@H](Cc1ccc(O)cc1)C(=O)N[C@@H](CCCN=C(N)N)C(=O)N[C@@H](CCCCN)C(=O)N[C@@H](CCC(N)=O)C(=O)N[C@@H](CCSC)C(=O)N[C@@H](C)C(=O)N[C@H](C(=O)N[C@@H](CCCCN)C(=O)N[C@@H](CCCCN)C(=O)N[C@@H](Cc1ccc(O)cc1)C(=O)N[C@@H](CC(C)C)C(=O)N[C@@H](C)C(=O)N[C@@H](C)C(=O)N[C@H](C(=O)N[C@@H](CC(C)C)C(=O)O)C(C)C)C(C)C)[C@@H](C)O,EC50,[1],0.13 nM
same,IC50,[2],12 nM
same,EC50,[3],0.6 nM
same,IC50,[4],3 nM
